High-throughput results (PubChem BioAssay)
A selection: hits, their analogues and other compounds. The true share with any hit is near 8.9%.
Lmaj promast: Leishmania major promastigote growth inhibition, primary screen; inhibition, % at 10 µM; 200,000 compounds, 9% hits; AID 1063, 2008; Leishmania major promastigotes, resazurin fluorescence viability; in the data active = inhibition above about 50%;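 note: promastigotes grown with compound for 44 hours at 28 °C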
MT stabilize HCS: microtubule stabilizers in HeLa cells, primary screen, imaging, high-content imaging; HeLa tubulin immunostaining HCS, 24 h; share of cells brighter than vehicle mean+2SD; % tubulin-high responders, % at 10 µM; 200,000 compounds, 0.83% hits;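 active = plate Z-score above 3 for both tubulin-high and condensed-nucleus cell shares, with cell loss under 80%, at 10 µM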;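 note: anti alpha tubulin signal scored within the nucleus-defined area of each cell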
Dynein transport: inhibitors of GR-EGFP nuclear translocation, primary screen, dynein cargo transport inhibitor project, imaging, high-content, 3617.4 mouse cells; test concentration mostly 20 µM; stimulated with dexamethasone, 1 µM; hits give low values; z-score, hits read low; 220,000 compounds, 0.47% hits;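 active = plate z-score of nuclear minus cytoplasmic receptor signal below a set negative limit, without overly bright fluorescence or cell loss, cut at about -3.5 in these data, passing the limit was not always enough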;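 note: z-score of nuclear minus cytoplasmic ring GR-EGFP intensity difference per well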
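medium = tetracycline-free induction medium containing charcoal-stripped FBS | also added = 1.0 µM final dexamethasone stimulus | schedule = 48 h induction, 1 h compound, 30 min dex at 37 °C | technique = fixed, Hoechst-stained cells imaged at 10x for EGFP | measure = GR-EGFP nuclear translocation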
HSV replic up: enhancers of HSV replication in host cells, fold increase, host cell viability | HSV replication augmentation in cells | maximum fold increase | 220,000 compounds, 0.005% hits; in the data active = maximum fold increase above about 1.5; tested in PC3 cells
b-catenin transl: modulators of beta-catenin nuclear translocation, primary screen, imaging, HeLa cells, immunofluorescence, high-content; nuclear translocation activity, % at 5 µM; 190,000 compounds, 0.3% hits; AID 1665, 2009;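 active = nuclear translocation activity above 50% at 5 µM, with a well cell count of 50 or more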;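 note: per-cell ratio of nuclear to cytoplasmic median beta-catenin stain intensity; plate controls were DMSO negative control for no effect and GSK-3 inhibitor IX positive control for full effect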
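test system = HeLa cells, endogenous beta-catenin | dosing = single 5 µM dose plus 0.02–20 µM confirmation series | times = compound treatment 24 h, 37°C, 5% CO2 | technique = beta-catenin immunofluorescence imaging with DAPI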
Starred values were filed as active, the others as inactive; i = inactive; ? = inconclusive; . = not tested or not shown.

SMILES	Lmaj promast	MT stabilize HCS	Dynein transport	HSV replic up	b-catenin transl
Cc1onc(-c2ccccc2Cl)c1C(=O)Nc1sc2c(c1C#N)CCC2	5.7	6.5	-0.464	i	0.5
O=C(c1ccc(Cn2c(=S)[nH]c3ccc(N4CCOCC4)cc3c2=O)cc1)N1CCN(c2ccc(F)cc2)CC1	96.3*	3.1	-0.203	i	-1.6
Cc1ccc(-c2cc(C(=O)O)c3sc(N4CCCCC4)nc3n2)cc1	-5.1	2.2	0.863	i	-3.0
Cc1ccc(C2=NN3C(C(=O)c4ccccc4)Oc4ccccc4C3C2)cc1 (centres undefined)	35.1	3.3	-0.0202	i	3.3
CCCS(=O)(=O)N1CCN(CCCc2ccccc2)CC1	78.7*	3.5	-0.34	i	-3.3
CCOc1cc(C)c(-c2onc(C(F)(F)F)c2-c2csc(C)n2)c(O)c1	8.5	2.5	-0.716	i	-0.9
O=C(N/N=C/c1cc(Cl)cc([N+](=O)[O-])c1O)c1cc(-c2ccccn2)nc2ccccc12	.	.	-0.62	i	-1.1
Cc1ccc(N2C(=O)c3cccc4c([N+](=O)[O-])ccc(c34)C2=O)c2cccnc12	.	.	1.75	.	51.7*
O=S(=O)(c1ccc(OCC(O)CN2CCC(Cc3ccccc3)CC2)cc1)N1CCOCC1 (centres undefined)	99.7*	1.9	-0.0723	i	1.1
O=C(/C=C/c1ccncc1)c1ccc(NC(=O)c2ccccc2F)cc1	100.2*	4.3	-0.376	i	.
C=CCOc1ccc2c(c1)C(=NO)c1cc(OCC=C)ccc1-2	96.0*	2.2	2.51	i	.
Cc1[nH]c2ccc(-c3nnc(SCC(=O)NCc4ccco4)n3Cc3ccccc3)cc2c1C	97.3*	1.1	-0.52	i	1.6
Cc1ccc2sc(N(CCCN(C)C)C(=O)c3ccc(S(=O)(=O)N(C)C)cc3)nc2c1C	73.6*	1.5	-0.415	i	0.0
COC(=O)c1nnn(-c2ccc(Cl)c(Cl)c2)c1C(=O)OC	-4.5	5.6	0.92	i	-1.1
COc1ccc(C(=O)c2ccccc2)cc1	-2.5	1.2	1.16	i	?
CCC(c1nnnn1CCOC)N1CCN(Cc2ccccc2OC)CC1 (centres undefined)	-6.7	2.9	4.36	i	.
Cc1cccc(-c2nnc(SCC3CNC(=O)O3)n2-c2ccc(Cl)cc2)c1 (centres undefined)	95.7*	1.8	0.142	i	.
COc1ccc(NC(=O)c2cccnc2)c([N+](=O)[O-])c1	-2.6	21.7*	2.28	i	2.9
O=C(/C=C/c1ccc([N+](=O)[O-])cc1)NCCSc1ccccc1	-1.6	3.1	-0.136	i	0.2
O=C1c2cccc3c([N+](=O)[O-])ccc(c23)C(=O)N1Cc1cccnc1	99.9*	3.8	-0.335	.	-0.7
O=Cc1ccccc1Oc1ccccc1	1.3	1.5	-0.359	i	-4.3
O=[N+]([O-])c1c(NCCO)cc(N2CCC3(CC2)OCCO3)c2nonc12	11.2	2.9	-0.337	i	-0.7
COc1ccccc1CNC(=O)CSc1ccc(-c2cccs2)nn1	75.0*	2.0	0.653	.	-1.5
Cc1csc(NC(=O)c2c(-c3c(Cl)cccc3Cl)noc2C)n1	25.5	1.7	-0.0519	i	-4.3
Cc1cc(C)c(NC(=O)C2CCCCN2C)c(C)c1 (centres undefined)	8.4	1.7	-0.0224	i	.
SMILES	Lmaj promast	MT stabilize HCS	Dynein transport	HSV replic up	b-catenin transl
CCOc1cc2[nH]c(=S)n(C3CC3)c(=O)c2cc1OCC	-4.5	2.7	-0.925	i	-5.3
CCC(=O)Nc1ccc(N2CCCCC2)cc1	-2.3	0.8	-0.585	i	3.6
Cc1ccnc(NC(=O)/C=C/c2cccs2)c1	-10.3	14.2*	1.14	.	2.3
O=C(CNC(=O)c1ccccc1)N/N=C/c1cccs1	8.6	2.8	0.061	i	-2.8
Nc1[nH][nH]c(=O)c1N=Nc1cccc(Cl)c1	-8.8	2.0	0.0103	i	-2.6
CCOC(=O)c1cnc2ccc(C)cc2c1Nc1ccc(N2CCOCC2)cc1	52.5*	2.0	-1.15	i	-1.8
O=C(CN1C(=O)c2ccccc2S1(=O)=O)Nc1ccccc1C(=O)NCc1ccco1	-3.1	3.7	0.802	i	-0.4
CN(C)C(=O)N1CCN(C(=O)c2ccco2)CC1	-5.8	9.4	0.153	i	-2.0
CCOc1ccc(N(CC(=O)NCC2CCCO2)S(=O)(=O)c2ccc(OC)c(OC)c2)cc1 (centres undefined)	-7.6	3.5	-0.707	i	-1.5
Cc1nn(C)c(C)c1/C=C/C(=O)c1cccs1	71.5*	3.3	-1.42	i	.
O=C(c1ccncc1)c1nccn1-c1ccccn1	-4.0	5.9	0.0765	i	-1.4
O=C(CNC(=O)c1ccccc1)N/N=C/c1ccc([N+](=O)[O-])o1	99.3*	3.8	-0.0637	i	0.1
O=[N+]([O-])c1ccc(-n2cccc2/C=N/Nc2nc(N3CCCCC3)nc(N3CCCCC3)n2)cc1	2.9	1.5	-0.512	i	-0.5
O=C(O)c1cc([N+](=O)[O-])ccc1NCCc1ccccc1	.	.	0.5	i	1.2
Cc1sc2nc(C(C)C)nc(SCC(=O)N3c4ccccc4CC3C)c2c1C (centres undefined)	94.0*	4.9	0.898	i	-0.2
CCOc1ccc(C2Nc3cccc4cccc(c34)N2)cc1OC	68.7*	5.5	-1.32	i	-2.9
CCCn1c(=N)c(C(=O)NC2CCCC2)cc2c(=O)n3cccc(C)c3nc21	58.1*	4.4	-0.673	i	-1.8
Cc1ccccc1N1CCN(C(=S)c2ccccc2)CC1	57.2*	3.0	-0.145	i	3.4
COc1cc(C2Oc3cc(C4Oc5cc(O)cc(O)c5C(=O)C4O)ccc3OC2CO)ccc1O (centres undefined)	-2.9	2.4	0.0288	i	.
O=C(c1ccc(Cn2c(=O)[nH]c3ccccc3c2=O)cc1)N1CCN(c2ccc(F)cc2)CC1	91.5*	1.3	-0.247	i	-3.3
COc1ccccc1/C=N/N1C(=O)C(CC(=O)Nc2ccc([N+](=O)[O-])cc2OC)SC1=Nc1cccc(C)c1C (centres undefined)	25.2	18.9*	-0.9	i	0.0
Cc1cc2cc(CN(Cc3ccco3)S(=O)(=O)c3c(C)ccc4nsnc34)c(=O)[nH]c2cc1C	75.6*	3.5	-0.0185	i	0.6
COc1ccc(/C=N/Nc2nc(N3CCCCC3)nc(N3CCCCC3)n2)cc1[N+](=O)[O-]	95.6*	2.5	-0.818	i	-1.3
COc1ccc(N=C2C(=O)Nc3ccccc32)cc1	100.0*	4.5	0.493	i	-8.4
COCCn1c(=NC(=O)/C=C/c2cccs2)sc2cc(NC(C)=O)ccc21	9.2	3.9	-0.115	i	0.7
